FAS-TE inh – blocks the thioesterase domain of human fatty acid synthase | inhibition, % at 15 µM | recombinant FAS-TE, OMFH fluorogenic substrate, fluorescence endpoint | 0.67% of 360,000 active | AID 602261;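 active means compounds whose normalised, plate-corrected inhibition of enzyme fluorescence in the single-dose primary screen is 50% or more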;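 further: 0% = DMSO with enzyme and 100% = substrate without enzyme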
DAGLB inhibitor – blocks human DAGLB lipase activity; 0.059% of 340,000 active; HEK293T DAGLB membrane lysate, EnzChek fluorogenic substrate; AID 504411; inhibition, % at 5.17 µM; Q8NCG7; in the data active means inhibition above about 34%;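 further: 0% = enzyme with vehicle and 100% = wells lacking enzyme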
Target sequence (Q8NCG7 whole entry, looked up): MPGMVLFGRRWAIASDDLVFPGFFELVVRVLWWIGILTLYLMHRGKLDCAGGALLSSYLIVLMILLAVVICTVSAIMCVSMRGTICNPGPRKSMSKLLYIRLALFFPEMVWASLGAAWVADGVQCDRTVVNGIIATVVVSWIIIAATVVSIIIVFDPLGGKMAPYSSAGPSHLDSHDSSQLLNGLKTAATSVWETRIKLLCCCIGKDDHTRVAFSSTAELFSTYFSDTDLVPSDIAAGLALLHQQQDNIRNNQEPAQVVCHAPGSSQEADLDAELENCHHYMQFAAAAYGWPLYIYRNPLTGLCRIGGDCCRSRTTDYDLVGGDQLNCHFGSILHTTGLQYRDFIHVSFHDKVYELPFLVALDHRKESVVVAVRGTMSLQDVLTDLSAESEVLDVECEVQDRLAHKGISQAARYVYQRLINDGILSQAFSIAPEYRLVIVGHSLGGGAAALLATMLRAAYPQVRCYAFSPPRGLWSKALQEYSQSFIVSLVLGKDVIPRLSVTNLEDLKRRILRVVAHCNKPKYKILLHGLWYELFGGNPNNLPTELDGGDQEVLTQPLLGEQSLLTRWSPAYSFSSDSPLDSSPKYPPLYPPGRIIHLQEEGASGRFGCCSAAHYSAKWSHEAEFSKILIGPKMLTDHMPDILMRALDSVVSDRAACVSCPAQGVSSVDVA
hiPSC survival – increases survival of single human iPS cells | hiPSC single-cell survival, ATPlite luminescence; 100% = ROCK inhibitor wells, 0% = DMSO | survival enhancement, % at 20 µM | 0.044% of 360,000 active | AID 602274; in the data active means survival enhancement above about 18%;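 further: cells exposed to compounds for 16 hours before the ATP read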
MT1-MMP act inh – blocks activation of human MT1-MMP. P50281. HT1080 RFP-PRO-GFP cells, GFP/RFP ratio fluorescence, overnight; percent of plate control window, DMSO zero. GFP/RFP ratio change, % at 20 µM. 0.061% of 360,000 active;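 active means GFP/RFP ratio change of at least 30% with cell ATP level not reduced by more than half and red fluorescence within 50% of control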
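system = RFP-PRO-GFP reporter HT1080 cells | dosing = 20 µM single dose, 1% DMSO | timing = overnight cell settling, then overnight compound exposure, 37 °C, 5% CO2 | read-out basis = GFP/RFP fluorescence ratio | controls = DMSO and RFP-L50D-GFP cell wells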
SKN-1 block – blocks SKN-1 activity in C. elegans. C. elegans VP596 Pgst-4::GFP/RFP ratio, acrylamide-induced, 24 h. 0.49% of 360,000 active. inhibition, % at 21.8 µM;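 active means interference check ratio from 0.5 to 1.5 plus GFP to RFP signal ratio inhibition reaching or exceeding a fixed threshold, cut at about 30% in these data, passing the limit was not always enough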
FAS-TE inh conf – FAS thioesterase (human) inhibition, confirmation; inhibition, % at 15 µM; shares compounds with FAS-TE inh; 45% of 2,300 active; recombinant FAS-TE, OMFH fluorogenic substrate, fluorescence;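 active means compounds inhibiting the enzyme by at least 50% at 15 µM in any one of the replicates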;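 further: 0% = enzyme with DMSO only and 100% = wells lacking enzyme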
The depositor's hits bear a star; nt = no result given. A selection: hits, their analogues and other compounds. The true share with any hit is near 1.3%.

SMILES	FAS-TE inh	DAGLB inhibitor	hiPSC survival	MT1-MMP act inh	SKN-1 block	FAS-TE inh conf
O=C(COC(=O)c1cc([N+](=O)[O-])ccc1N1CCOCC1)Nc1c(Cl)cccc1Cl	67*	1	0	2	-7	75*
Cc1ccc([C@H]2C[C@@H](n3cc(C4CC4)nn3)[C@H](O)CN2C(=O)C2CCCCC2)cc1	-4	-3	7	2	1	nt
CCN(CC)CCN(C(=O)c1ccc(S(=O)(=O)N2CCCCC2)cc1)c1nc2cc3c(cc2s1)OCO3	53*	-4	3	5	9	9
CC(C)c1ccc(NC(=O)c2snc3ccc(Cl)cc23)cc1	58*	-18	-2	-4	7	34
COc1ccccc1NC(=O)c1ccccc1S(=O)(=O)c1ccc([N+](=O)[O-])cc1	54*	1	0	1	-3	63*
CCN(CC)c1ccc(/C=N/O)cc1	-4	-1	2	-5	-3	nt
Cc1cc(Br)ccc1NC(=O)CN(C)C(=O)c1cc([N+](=O)[O-])ccc1N1CCOCC1	64*	1	-1	2	-3	77*
COc1cc(NC(=S)N2CCC(C(O)(c3ccccc3)c3ccccc3)CC2)cc(OC)c1	53*	0	-1	-21	0	32
Cc1c(C(=O)Nc2ccc(Cl)cc2)c2ccccn2c1C(=O)c1ccc([N+](=O)[O-])cc1	71*	1	6	6	-9	14
CCN(C(=O)COC(=O)c1ccccc1Nc1ccccc1)c1c(N)n(Cc2ccccc2)c(=O)[nH]c1=O	77*	5	-1	-29	-11	4
CN(Cc1cccs1)C(=O)Cn1cnc2cc([N+](=O)[O-])ccc2c1=O	53*	-2	-1	-3	10	55*
O=C1[C@H]2[C@@H](c3ccc(F)cc3)N3C(=O)N(c4cccc(Br)c4)C(=O)[C@@]3(Cc3ccc(Cl)cc3)[C@H]2C(=O)N1C1CCCCC1	35	-1	-2	-6	-1	nt
c1ccc(C2c3c(ccc4ccccc34)Oc3ncn4nc(-c5ccco5)nc4c32)cc1 (centres undefined)	77*	-1	-1	-12	14	16
O=C(NC(=S)N1CCN(C(c2ccccc2)c2ccccc2)CC1)c1ccc(S(=O)(=O)N2CCOCC2)cc1	56*	-2	5	-2	-2	24
CC[C@]1(c2cccc(C)c2)C(=O)N(C(=O)OC)N1C(=O)OC	62*	-1	-2	-1	7	59*
COc1ccc(-n2nnnc2C2(C)CCC(=O)N2Cc2ccccc2)cc1 (centres undefined)	nt	nt	nt	-2	0	nt
O=[N+]([O-])c1ccc(/C=N/Nc2nc(N3CCCCC3)nc(N3CCCCC3)n2)cc1	54*	-1	1	3	-4	6
Cc1cc(-c2ccccc2)nc(N/N=C/c2ccccc2)n1	10	-4	-1	-6	4	nt
COc1ccc(C(C)=NNc2ccc([N+](=O)[O-])cc2S(=O)(=O)Nc2ccccc2C(=O)O)c(OC)c1	71*	18	0	2	-1	68*
CCc1nc2c(OCc3ccc(C(F)(F)F)cc3)cccn2c1N(C)C(C)=O	0	nt	1	-1	4	nt
Cc1ccc(S(=O)(=O)N2[C@H](CC(=O)c3cccs3)OC[C@@H]2C)cc1	nt	nt	nt	1	-3	nt
O=C(CSc1ncnc2c1nnn2Cc1ccccc1)NC1CCCCC1	58*	1	0	2	1	49*
COc1ccc(-c2nn(-c3ccccc3)cc2/C=N/NC(=O)c2cccc(S(=O)(=O)Nc3ccccc3Cl)c2)cc1	59*	1	-1	-4	-2	16
COc1ccc(NC(=O)N[C@H]2C=C[C@@H](CC(=O)NC3CCC3)O[C@@H]2CO)cc1	nt	nt	nt	0	4	nt
CC(C)(C)c1ccc(OCCSc2nc3ccccc3n2CC(=O)O)cc1	78*	6	0	5	7	87*
SMILES	FAS-TE inh	DAGLB inhibitor	hiPSC survival	MT1-MMP act inh	SKN-1 block	FAS-TE inh conf
OC(c1ccc(CN2CCCCC2)cc1)c1ncc(-c2ccccc2F)[nH]1 (centres undefined)	-9	nt	0	0	5	nt
COc1ccc(CN(C)CC(O)COc2ccc(C(=O)c3ccccc3)cc2)c(OC)c1OC (centres undefined)	-4	-4	0	0	-21	nt
CN(C(=O)c1cccc(NC(=O)Cc2ccc(NC(=O)C3CCN(S(=O)(=O)c4cccc([N+](=O)[O-])c4)CC3)cc2)c1)C1CCCC1	59*	-3	0	3	0	25
COC(=O)[C@H]1[C@H]2C[C@@H]3c4[nH]c5cc(OC)ccc5c4CCN3C[C@H]2C[C@@H](OC(=O)c2ccc(N)cc2)[C@@H]1OC	0	0	-1	-33	4	nt
CCn1c(=O)c([N+](=O)[O-])c(N2CCN(Cc3ccc4c(c3)OCO4)CC2)c2ccccc21	88*	-7	-1	4	-4	81*
C[C@H]1CN([C@@H](C)CO)C(=O)c2cccc(NC(=O)Nc3ccc(C(F)(F)F)cc3)c2O[C@@H]1CN(C)S(=O)(=O)c1ccc(Cl)cc1	58*	3	7	-1	23	-1
CC(/C=C1\SC(=S)N(c2ccc(C(=O)O)cc2)C1=O)=C\c1ccccc1	90*	5	2	1	0	14
COc1ccc(N2C(=O)C3ON(C4SC(=S)N(C)C4(C)C)C(c4ccc(Cl)cc4)C3C2=O)cc1 (centres undefined)	71*	1	-1	-5	1	31
O=C(N/N=C/c1ccc(Cl)cc1)c1ccc2nc[nH]c2c1	-13	2	-3	-3	8	nt
COC(=O)c1ccc(COc2cc([N+](=O)[O-])cc3cccnc23)o1	55*	0	0	5	-9	57*
CN(C)N1C(N)=C(C#N)C(c2cccc3ccccc23)C2=C1CC(c1ccccc1)CC2=O (centres undefined)	65*	2	1	-19	16	33
CCC1(C)Cc2c(C#N)c(SC)nc(N3CCOCC3)c2CO1 (centres undefined)	18	nt	0	1	-1	nt
O=C(COC(=O)CC1CC2CCC1C2)Nc1cc([N+](=O)[O-])ccc1F (centres undefined)	80*	-3	0	-1	4	87*
CC(OC(=O)Cn1cnc2c1c(=O)n(C)c(=O)n2C)C(=O)NC(C)c1ccc(Cl)cc1Cl (centres undefined)	-1	2	2	-1	7	nt
O=C(Nc1nc(-c2ccccc2)c(C(=O)c2ccccc2)s1)c1ccc(S(=O)(=O)N2CCCCC2)cc1	86*	1	-1	-20	4	9
Cc1ccc(S(=O)(=O)NN=C2CCC(C(C)(C)C)CC2)cc1[N+](=O)[O-] (centres undefined)	67*	2	0	2	-11	47*

Source: PubChem BioAssay (several laboratories)
